According to PMC4449736 (Science translational medicine, 2015):
Structures can show the parent of a compound that is named as a salt.

Assays:
HIV = details: TDF alone, injection drug users; cited from earlier work
[1] = assay type: in vivo, rhesus macaques (Macaca mulatta)
[2] = Plasma PK of GSK744 in Depo-Provera-treated female rhesus macaques; assay type: in vivo
Procedure, shortened: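 Female Indian rhesus macaques received 30 mg Depo-Provera IM on weeks -3 and 2 and monthly IM injections of long-acting test compound (8 treated, 4 controls), with three intravaginal SHIV162P3 challenges. Plasma drug levels were followed per animal and expressed as multiples of PAIC90. Plasma SHIV RNA was tracked weekly for 24 weeks by real-time RT-PCR (sensitivity 40 copies/mL) to time first vRNA detection.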

[3] = system: single-cycle recombinant viruses with the integrase-coding regions of FG95 mutants; assay: Susceptibility of single-cycle SIV recombinant viruses to GSK744 in TZM-bl cells; assay type: cell-based; details: Table S2
[4] = oral GSK744, humans; cited from earlier work
[5] = system: simian-human immunodeficiency virus (SHIV); details: cited from earlier work
UGT1A1, UGT1A9 = details: hepatic glucuronidation pathway; cited from earlier work
[6] = human studies, data limited; cited from earlier work

SMILES | reduced HIV infection (HIV) [%] | mean cervical T:P ratio ([1]; Depo-Provera-treated female macaques, 50 mg/kg GSK744 LA) | GSK744 concentrations lower on average in cervical tissues than rectal tissues ([1]; Depo-Provera-treated female macaques, 50 mg/kg GSK744 LA monthly) [fold] | mean T:P ratio in unwashed rectal tissues ([1]; Depo-Provera-treated female macaques, 50 mg/kg GSK744 LA, no saline rinse) | Kp ([1]; female, Indian, rhesus monkey, cervical tissue / plasma, intramuscular, 50 mg/kg) | plasma GSK744 concentration at first vRNA detection relative to PAIC90 ([2]; macaque FG95) [x PAIC90] | plasma GSK744 concentration at the time of challenges relative to PAIC90 ([2]; macaque FG95, three challenges) | plasma GSK744 concentration at first vRNA detection relative to PAIC90 ([2]; macaque FM26) | plasma GSK744 concentration at the time of challenges relative to PAIC90 ([2]; macaque FM26, three challenges) | viral susceptibility to GSK744 ([3]; integrase E198G mutation (FG95, week 20)) | susceptibility to GSK744 in vitro ([3]; integrase P142S, I210V mutations (FG95, week 11)) | apparent terminal half-life (t1/2) [4] | protection ([5]; GSK744 plasma concentrations >3x PAIC90) [%] | efficacy ([5]; GSK744 plasma concentrations ≥1x PAIC90) [%] | metabolizing enzymes (UGT1A1, UGT1A9) | relative mucosal tissue penetration [6]
CC(C)OC(=O)OCOP(=O)(CO[C@H](C)Cn1cnc2c(N)ncnc21)OCOC(=O)OC(C)C [TDF, tenofovir disoproxil fumarate] | 49 |  |  |  |  |  |  |  |  |  |  |  |  |  |  | 
C[C@H]1CO[C@@H]2Cn3cc(C(=O)NCc4ccc(F)cc4F)c(=O)c(O)c3C(=O)N12 [GSK744] |  | 0.09 (range: below detection to 0.20) | 5 | 0.37 (range: 0.15 to 1.13) | ~0.1 | < 1 | 13.3–18.4 x PAIC90 | ≈ 2.2 x PAIC90 | 12.4–18.1 X PAIC90 | did not decrease viral susceptibility | did not decrease susceptibility | approximately 40 hours | 100 | 97 | primarily by UGT1A1, with some involvement from UGT1A9 | penetrates cervical tissue slightly more efficiently than rectal tissue
